ChEMBL document CHEMBL2177069, “Novel peptidomimetic compounds containing redox active chalcogens and quinones as potential anticancer agents” (Eur J Med Chem, 2012)

Assays:
DU-145 = experiment: Cytotoxicity against human DU145 cells; format: functional
Saccharomyces cerevisiae [1] = experiment: Growth inhibition of RCK1-deficient Saccharomyces cerevisiae YGL158W mutant at 20 ug/disc after 24 to 48 hrs by agar diffusion assay; format: functional; details: read-out: DIZ
Procedure, shortened: (§1)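 S. cerevisiae deletion mutants or wild type grown on YPD, seeded into liquid agar medium at an optical density of 0.1. 6 mm paper discs soaked with methanolic compound solution were placed on the plates and incubated at 30 °C. Growth was checked after 1 and 2 days, and the inhibition zone diameter was recorded in mm.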

MDA-MB-468 = experiment: Cytotoxicity against human MDA-MB-468 cells; format: functional
A498 [2] = experiment: Cytotoxicity against human A498 cells after 24 hrs by MTT assay; format: functional, cell-based; details: A498, 24 h
Procedure, shortened: (§2)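 MTT assay. Cells were seeded at 50,000 cells/mL in medium with 10% fetal calf serum and grown for two days at 37 °C, 10% CO2. Serial dilutions of compound were then added for 24 h. MTT was added (final 0.5 mg/mL) for 2 h, and the formazan was pelleted, washed, dissolved in isopropanol with 0.4% HCl and read at 590 nm. IC50 is the concentration giving 50% of untreated-control absorbance, taken from dose-response curves; mean of two parallel experiments.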

SK-MEL-5 = experiment: Cytotoxicity against human SK-MEL-5 cells; format: functional
BT-549 = experiment: Cytotoxicity against human BT549 cells; format: functional
SNB-75 = experiment: Cytotoxicity against human SNB75 cells; format: functional
SR = experiment: Cytotoxicity against human SR cells; format: functional
SK-OV-3 = experiment: Cytotoxicity against human SKOV3 cells; format: functional
A498 [3] = experiment: Cytotoxicity against human A498 cells; format: functional
Hs-578T = experiment: Cytotoxicity against human Hs578T cells; format: functional
HCT-15 = experiment: Cytotoxicity against human HCT15 cells; format: functional
Saccharomyces cerevisiae [4] = experiment: Growth inhibition of wild type Saccharomyces cerevisiae BY4741 at 20 ug/disc after 24 to 48 hrs by agar diffusion assay; format: functional; details: read-out: DIZ; procedure, shortened: as §1
OVCAR-5 = experiment: Cytotoxicity against human OVCAR5 cells; format: functional
U-251 = experiment: Cytotoxicity against human U251 cells; format: functional
OVCAR-8 = experiment: Cytotoxicity against human OVCAR8 cells; format: functional
Saccharomyces cerevisiae [5] = experiment: Growth inhibition of WSC4-deficient Saccharomyces cerevisiae YHL028W mutant at 20 ug/disc 24 to 48 hrs by agar diffusion assay; format: functional; details: read-out: DIZ; procedure, shortened: as §1
MOLT-4 = experiment: Cytotoxicity against human MOLT4 cells; format: functional
OVCAR-4 = experiment: Cytotoxicity against human OVCAR4 cells; format: functional
SNB-19 = experiment: Cytotoxicity against human SNB19 cells; format: functional
Saccharomyces cerevisiae [6] = experiment: Growth inhibition of GTT2-deficient Saccharomyces cerevisiae YLL060C mutant at 20 ug/disc after 24 to 48 hrs by agar diffusion assay; format: functional; details: read-out: DIZ; procedure, shortened: as §1
Saccharomyces cerevisiae [7] = experiment: Growth inhibition of SOD1-deficient Saccharomyces cerevisiae YJR104C mutant at 20 ug/disc after 24 to 48 hrs by agar diffusion assay; format: functional; details: read-out: DIZ; procedure, shortened: as §1
M14 = experiment: Cytotoxicity against human M14 cells; format: functional
Saccharomyces cerevisiae [8] = experiment: Growth inhibition of COX17-deficient Saccharomyces cerevisiae YLL009C mutant at 20 ug/disc after 24 to 48 hrs by agar diffusion assay; format: functional; details: read-out: DIZ; procedure, shortened: as §1
MCF7 = experiment: Cytotoxicity against human MCF7 cells after 24 hrs by MTT assay; format: functional, cell-based; details: MCF7, 24 h; procedure, shortened: as §2
T47D = experiment: Cytotoxicity against human T47D cells; format: functional
NCI-H322M = experiment: Cytotoxicity against human NCI-H322M cells; format: functional
HUVEC = experiment: Cytotoxicity against human HUVEC cells after 24 hrs by MTT assay; format: cell-based; procedure, shortened: as §2
HOP-62 = experiment: Cytotoxicity against human HOP62 cells; format: functional
SK-MEL-2 = experiment: Cytotoxicity against human SK-MEL-2 cells; format: functional
SF-295 = experiment: Cytotoxicity against human SF295 cells; format: functional
NCI-H460 = experiment: Cytotoxicity against human NCI-H460 cells; format: functional
HCC 2998 = experiment: Cytotoxicity against human HCC2998 cells; format: functional
A549 = experiment: Cytotoxicity against human A549 cells; format: functional
UO-31 = experiment: Cytotoxicity against human UO31 cells; format: functional
SK-MEL-28 = experiment: Cytotoxicity against human SK-MEL-28 cells; format: functional
[9] = Cytotoxicity against human 786-O cells; format: functional
MDA-MB-231 = experiment: Cytotoxicity against human MDA-MB-231 cells; format: functional
SN12C = experiment: Cytotoxicity against human SN12C cells; format: functional
EKVX = experiment: Cytotoxicity against human EKVX cells; format: functional
MDA-MB-435 = experiment: Cytotoxicity against human MDA-MB-435 cells; format: functional

CC1=C([Se]CC(OC(=O)[C@@H](CO)NC(=O)OC(C)(C)C)C(=O)NCCCCCC(=O)OCc2ccccc2)C(=O)c2ccccc2C1=O (stereo not given in full) showed a GI50 (DU-145) of 1.82 µM, an LC50 (DU-145) of 5.89 µM and a TGI (DU-145; read-out: pTGI (converted)) of 3.24 µM. It also gave a zone of inhibition at 20 µg/disc (Saccharomyces cerevisiae [1]) of 0 mm, a GI50 (MDA-MB-468) of 1.48 µM and an LC50 (MDA-MB-468) of 6.76 µM. The TGI (MDA-MB-468; read-out: pTGI (converted)) was 3.16 µM, the IC50 (A498 [2]) was 5 µM and the GI50 (SK-MEL-5) was 1.58 µM. It also gave an LC50 (SK-MEL-5) of 5.5 µM, a TGI (SK-MEL-5; read-out: pTGI (converted)) of 2.95 µM and a GI50 (BT-549) of 1.74 µM. The LC50 (BT-549) was 5.62 µM, the TGI (BT-549; read-out: pTGI (converted)) was 3.09 µM and the GI50 (SNB-75) was 1.29 µM. For the same compound, the LC50 (SNB-75) was 5.01 µM, the TGI (SNB-75; read-out: pTGI (converted)) was 2.57 µM and the GI50 (SR) was 1.58 µM. For the same compound, the LC50 (SR) was greater than 100 µM, the TGI (SR; read-out: pTGI (converted)) was 6.61 µM and the GI50 (SK-OV-3) was 1.29 µM. For the same compound, the LC50 (SK-OV-3) was 5.13 µM, the TGI (SK-OV-3; read-out: pTGI (converted)) was 2.57 µM and the GI50 (A498 [3]) was 2.04 µM. It also gave an LC50 (50% lethal concentration) (A498 [3]) of 45.7 µM, a TGI (A498 [3]; read-out: pTGI (converted)) of 5.89 µM and a GI50 (Hs-578T) of 2 µM. For the same compound, the LC50 (Hs-578T) was greater than 100 µM, the TGI (Hs-578T; read-out: pTGI (converted)) was 4.68 µM and the GI50 (HCT-15) was 1.95 µM. The LC50 (HCT-15) was 7.41 µM, the TGI (HCT-15; read-out: pTGI (converted)) was 3.8 µM and the zone of inhibition at 20 µg/disc (Saccharomyces cerevisiae [4]) was 0 mm. The GI50 (OVCAR-5) was 2.09 µM, the LC50 (OVCAR-5) was 6.31 µM and the TGI (OVCAR-5; read-out: pTGI (converted)) was 3.63 µM. For the same compound, the GI50 (U-251) was 0.933 µM, the LC50 (U-251) was 4.9 µM and the TGI (U-251; read-out: pTGI (converted)) was 2.19 µM. The GI50 (OVCAR-8) was 1.82 µM, the LC50 (OVCAR-8) was 6.17 µM and the TGI (OVCAR-8; read-out: pTGI (converted)) was 3.39 µM. It also gave a zone of inhibition at 20 µg/disc (Saccharomyces cerevisiae [5]) of 0 mm, a GI50 (MOLT-4) of 1.38 µM and an LC50 (MOLT-4) greater than 100 µM. It also gave a TGI (MOLT-4; read-out: pTGI (converted)) of 4.9 µM, a GI50 (OVCAR-4) of 1.55 µM and an LC50 (OVCAR-4) of 5.37 µM. For the same compound, the TGI (OVCAR-4; read-out: pTGI (converted)) was 2.88 µM, the GI50 (SNB-19) was 0.776 µM and the LC50 (SNB-19) was 5.01 µM. For the same compound, the TGI (SNB-19; read-out: pTGI (converted)) was 2.14 µM, the zone of inhibition at 20 µg/disc (Saccharomyces cerevisiae [6]) was 12 mm and the zone of inhibition at 20 µg/disc (Saccharomyces cerevisiae [7]) was 17 mm. The GI50 (M14) was 1.78 µM, the LC50 (M14) was 6.03 µM and the TGI (M14; read-out: pTGI (converted)) was 3.31 µM. It also gave a zone of inhibition at 20 µg/disc (Saccharomyces cerevisiae [8]) of 0 mm, an IC50 (MCF7) of 5 µM and a GI50 (T47D) of 1.62 µM. It also gave an LC50 (T47D) of 9.55 µM, a TGI (T47D; read-out: pTGI (converted)) of 3.98 µM and a GI50 (NCI-H322M) of 0.417 µM. For the same compound, the LC50 (NCI-H322M) was 27.5 µM, the TGI (NCI-H322M; read-out: pTGI (converted)) was 1.91 µM and the IC50 (HUVEC) was 35 µM. For the same compound, the GI50 (HOP-62) was 0.417 µM, the LC50 (HOP-62) was 4.79 µM and the TGI (HOP-62; read-out: pTGI (converted)) was 1.74 µM. For the same compound, the GI50 (SK-MEL-2) was 2.24 µM, the LC50 (SK-MEL-2) was 7.41 µM and the TGI (SK-MEL-2; read-out: pTGI (converted)) was 4.07 µM. It also gave a GI50 (SF-295) of 0.324 µM, an LC50 (SF-295) of 30.9 µM and a TGI (SF-295; read-out: pTGI (converted)) of 1.51 µM. For the same compound, the GI50 (NCI-H460) was 0.457 µM, the LC50 (NCI-H460) was 5.37 µM and the TGI (NCI-H460; read-out: pTGI (converted)) was 1.62 µM. For the same compound, the GI50 (HCC 2998) was 2 µM, the LC50 (HCC 2998) was 6.17 µM and the TGI (HCC 2998; read-out: pTGI (converted)) was 3.47 µM. The GI50 (A549) was 1.38 µM, the LC50 (A549) was 6.92 µM and the TGI (A549; read-out: pTGI (converted)) was 3.09 µM. For the same compound, the GI50 (UO-31) was 1.55 µM, the LC50 (UO-31) was 5.89 µM and the TGI (UO-31; read-out: pTGI (converted)) was 3.02 µM. It also gave a GI50 (SK-MEL-28) of 1.78 µM, an LC50 (SK-MEL-28) of 5.75 µM and a TGI (SK-MEL-28; read-out: pTGI (converted)) of 3.24 µM. For the same compound, the GI50 ([9]; 786-0) was 2.09 µM, the LC50 ([9]; 786-0) was 6.03 µM and the TGI ([9]; 786-0, read-out: pTGI (converted)) was 3.55 µM. For the same compound, the GI50 (MDA-MB-231) was 1.66 µM, the LC50 (MDA-MB-231) was 6.03 µM and the TGI (MDA-MB-231; read-out: pTGI (converted)) was 3.16 µM. It also gave a GI50 (SN12C) of 1.95 µM, an LC50 (SN12C) of 6.61 µM and a TGI (SN12C; read-out: pTGI (converted)) of 3.63 µM. The GI50 (EKVX) was 1.82 µM, the LC50 (EKVX) was 8.32 µM and the TGI (EKVX; read-out: pTGI (converted)) was 3.89 µM. The GI50 (MDA-MB-435) was 1.78 µM, the LC50 (MDA-MB-435) was 6.76 µM and the TGI (MDA-MB-435; read-out: pTGI (converted)) was 3.47 µM.
